Measurements as given in ChEMBL document CHEMBL1128719, “The synthesis, structure-activity, and structure-side effect relationships of a series of 8-alkoxy- and 5-amino-8-alkoxyquinolone antibacterial agents” (J Med Chem, 1995).
Values after ≈ are worked out from the molar mass of the structure shown.

Assays:
[1] = system: Streptococcus pneumoniae; assay: In vitro antibacterial activity was tested for Streptococcus pneumoniae SV-1; format: functional
Procedure, shortened: (§1)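 Microtitration (microdilution) MIC determination in μg/mL against a panel of Gram-positive, Gram-negative and anaerobic organisms. Values come from duplicate or triplicate experiments and are stated accurate to ±50%.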

[2] = system: Escherichia coli; assay: In vitro antibacterial activity was tested for Escherichia coli Vogel; format: functional; procedure, shortened: as §1
[3] = system: Pseudomonas aeruginosa; assay: In vitro antibacterial activity was tested for Pseudomonas aeruginosa UI-18; format: functional; procedure, shortened: as §1
[4] = system: Escherichia coli; assay: In vitro antibacterial activity was tested for Escherichia coli H560; format: functional; procedure, shortened: as §1
[5] = system: Staphylococcus aureus; assay: In vitro antibacterial activity was tested for Staphylococcus aureus UC-76; format: functional; procedure, shortened: as §1
[6] = system: Staphylococcus aureus; assay: In vitro antibacterial activity was tested for Staphylococcus aureus H228; format: functional; procedure, shortened: as §1
[7] = system: Enterococcus faecalis; assay: In vitro antibacterial activity was tested for Streptococcus faecalis MGH-2; format: functional; procedure, shortened: as §1
[8] = system: V79; assay: Clonogenic cytotoxicity against Chinese hamster V-79 cells; format: functional, cell-based; settings: Cricetulus griseus
Procedure, shortened: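 Chinese hamster V-79 cells grown overnight, then exposed to drug 3 h at 37 °C; drug medium replaced with fresh medium, cells incubated 5 days and scored for colony formation. IC50 (μg/mL) taken as concentration inhibiting colony formation by 50% versus control.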

[9] = system: Enterobacter cloacae; assay: In vitro antibacterial activity was tested for Enterobacter cloacae HA2646; format: functional
[10] = system: Providencia rettgeri; assay: In vitro antibacterial activity was tested for Providencia rettgeri H1771; format: functional; procedure, shortened: as §1
[11] = system: Streptococcus pyogenes; assay: In vitro antibacterial activity was tested for Streptococcus pyogenes C203; format: functional; procedure, shortened: as §1
[12] = system: Klebsiella pneumoniae; assay: In vitro antibacterial activity was tested for Klebsiella pneumoniae MGH-2; format: functional; procedure, shortened: as §1
[13] = system: Peptoniphilus asaccharolyticus; assay: In vitro antibacterial activity was tested for Pepto asac PA 3-1; format: functional; procedure, shortened: as §1
[14] = system: Clostridium perfringens; assay: In vitro antibacterial activity against Clostridium perfringens CP 3-1; format: functional
[15] = system: Cutibacterium acnes; assay: In vitro antibacterial activity was tested for Propion acnes PA5-1; format: functional; procedure, shortened: as §1
[16] = system: Bacteroides fragilis; assay: In vitro antibacterial activity against Bacteroides fragilis BFA; format: functional; procedure, shortened: as §1
[17] = system: Clostridioides difficile; assay: In vitro antibacterial activity was tested for Clostridium diff CD1-1; format: functional

Structure (SMILES) | MIC [1] | MIC [2] | MIC [3] | MIC [4] | MIC [5] | MIC [6] | MIC [7] | IC50 [8] | MIC [9] | MIC [10] | MIC [11] | MIC [12] | MIC [13] | MIC [14] | MIC [15] | MIC [16] | MIC [17]
NCC1CCCN(c2nc3c(cc2F)c(=O)c(C(=O)O)cn3C2CC2)C1 (stereo not drawn) | 0.2 µg/mL (≈ 0.555 µM) | 0.4 µg/mL (≈ 1.11 µM) | 6.3 µg/mL (≈ 17.5 µM) | 0.4 µg/mL (≈ 1.11 µM) | 0.2 µg/mL (≈ 0.555 µM) | 1.6 µg/mL (≈ 4.44 µM) | 0.4 µg/mL (≈ 1.11 µM) | 290 µg/mL (≈ 805 µM) | 0.4 µg/mL (≈ 1.11 µM) | 1.6 µg/mL (≈ 4.44 µM) | 0.2 µg/mL (≈ 0.555 µM) | 0.8 µg/mL (≈ 2.22 µM) | – | – | – | – | –
NCC1CCCN(c2c(F)cc3c(=O)c(C(=O)O)cn(C4CC4)c3c2F)C1 (stereo not drawn) | 0.013 µg/mL (≈ 0.0344 µM) | 0.05 µg/mL (≈ 0.132 µM) | 0.4 µg/mL (≈ 1.06 µM) | 0.05 µg/mL (≈ 0.132 µM) | 0.2 µg/mL (≈ 0.53 µM) | 0.1 µg/mL (≈ 0.265 µM) | 0.05 µg/mL (≈ 0.132 µM) | 43 µg/mL (≈ 114 µM) | 0.05 µg/mL (≈ 0.132 µM) | 0.2 µg/mL (≈ 0.53 µM) | 0.013 µg/mL (≈ 0.0344 µM) | 0.2 µg/mL (≈ 0.53 µM) | 0.4 µg/mL (≈ 1.06 µM) | 0.2 µg/mL (≈ 0.53 µM) | 0.8 µg/mL (≈ 2.12 µM) | 1.6 µg/mL (≈ 4.24 µM) | 0.8 µg/mL (≈ 2.12 µM)
NCC1CCCN(c2cc3c(cc2F)c(=O)c(C(=O)O)cn3C2CC2)C1 (stereo not drawn) | 0.1 µg/mL (≈ 0.278 µM) | 0.4 µg/mL (≈ 1.11 µM) | 3.1 µg/mL (≈ 8.63 µM) | 0.4 µg/mL (≈ 1.11 µM) | 0.1 µg/mL (≈ 0.278 µM) | 0.8 µg/mL (≈ 2.23 µM) | 0.2 µg/mL (≈ 0.556 µM) | 220 µg/mL (≈ 612 µM) | 0.4 µg/mL (≈ 1.11 µM) | 1.6 µg/mL (≈ 4.45 µM) | 0.05 µg/mL (≈ 0.139 µM) | 0.8 µg/mL (≈ 2.23 µM) | – | – | – | – | –
NCC1CCCN(c2c(F)cc3c(=O)c(C(=O)O)cn(C4CC4)c3c2Cl)C1 (stereo not drawn) | 0.003 µg/mL (≈ 0.00762 µM) | 0.1 µg/mL (≈ 0.254 µM) | 1.6 µg/mL (≈ 4.06 µM) | 0.05 µg/mL (≈ 0.127 µM) | 0.003 µg/mL (≈ 0.00762 µM) | 0.025 µg/mL (≈ 0.0635 µM) | 0.05 µg/mL (≈ 0.127 µM) | 17 µg/mL (≈ 43.2 µM) | 0.2 µg/mL (≈ 0.508 µM) | 0.2 µg/mL (≈ 0.508 µM) | 0.003 µg/mL (≈ 0.00762 µM) | 0.2 µg/mL (≈ 0.508 µM) | – | – | – | – | –
